Assay results of several laboratories.
Effect on: cell growth or viability

SMILES | cell line | test | setting | IC50 [µM]
O=[N+]([O-])c1ccc(O)c(C=NNc2ccc(Cl)cc2)c1 | HEK-293T | MTT | 24 h | 11.4
Cc1nc(Nc2ncc(C(=O)Nc3c(C)cccc3Cl)s2)cc(N2CC[C@H](O)C2)n1 | Ramos | ATP luminescence | 72 h | > 10
CNC(=O)c1cc(Oc2ccc(NC(=O)Nc3ccc(Cl)c(C(F)(F)F)c3)cc2)ccn1 | THLE3 | imaging | 72 h | 8.78
O=C(Nc1cccc(-c2cn(Cc3ccc(Cl)cc3)nn2)c1)Nc1ccccc1Br | Huh-7 | CCK-8 | 72 h | 13.5
COc1ccc(NC(=O)Nc2ccc(-c3cn(Cc4ccc(C)cc4)nn3)cc2)cc1 | Huh-7 | CCK-8 | 72 h | > 50
Cc1nnc(-c2nn(Cc3ccc(Cl)cc3Cl)c3ccccc23)o1 | HepG2 |  | 48 h | 41.5
COc1cccc2c1C(=O)c1c(O)c3c(c(O)c1C2=O)C[C@@](O)(C(=O)CO)C[C@@H]3O[C@H]1C[C@H](N)[C@H](O)[C@H](C)O1 | Ramos |  | 96 h | 0.0117
C=CCn1c(=O)c2cnc(Nc3ccc(N4CCN(C)CC4)cc3)nc2n1-c1ccc2c(n1)[C@@](O)(CC)CC2 | KURAMOCHI | ATP luminescence | 72 h | 1.52
O=[N+]([O-])c1cc(I)c(O)c(C=NNc2ccccc2)c1 | HEK-293T | MTT | 24 h | 17
O=c1[nH]cc(F)c(=O)[nH]1 | Huh-7 | CCK-8 | 72 h | 17.2
O=[N+]([O-])c1cc(I)c(O)c(C=NNc2ccc(C(F)(F)F)cc2)c1 | HEK-293T | MTT | 24 h | 8.11
COc1ccc(NC(=O)Nc2cccc(-c3cn(Cc4ccccc4C)nn3)c2)cc1 | Huh-7 | CCK-8 | 72 h | 10.8
O=[N+]([O-])c1cc(Br)c(O)c(C=NNc2ccc(Br)cc2)c1 | HEK-293T | MTT | 24 h | 12.3
O=C(Nc1ccc(Cl)cc1)Nc1cccc(-c2cn(Cc3cccc(Br)c3)nn2)c1 | Huh-7 | CCK-8 | 72 h | 32.3
COc1cccc2c1C(=O)c1c(O)c3c(c(O)c1C2=O)C[C@@](O)(C(=O)CO)C[C@@H]3O[C@H]1C[C@H](N)[C@H](O)[C@H](C)O1 | Huh-7 | ATP luminescence | 72 h | 0.6
COc1cccc2c1C(=O)c1c(O)c3c(c(O)c1C2=O)C[C@@](O)(C(=O)CO)C[C@@H]3O[C@H]1C[C@H](N)[C@H](O)[C@H](C)O1 | HEK-293T | MTT | 24 h | 1.39
COc1ccc(NC(=O)Nc2ccc(-c3cn(Cc4ccc(Br)cc4)nn3)cc2)cc1 | Huh-7 | CCK-8 | 72 h | > 50
